For assay [1], the target named is T1, Human immunodeficiency virus type 1 integrase (Human immunodeficiency virus 1, UniProt Q7ZJM1). The assay is described as follows: Inhibition of HIV1 integrase strand transfer activity. An outline of the steps: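 Staged strand transfer assay using complexes preassembled on viral donor DNA with recombinantly expressed HIV-1 integrase. IC50 was reported.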

The test system of assay [2] is Human immunodeficiency virus 1. The assay is described as follows: Antiviral activity against HIV1 assessed as inhibition of viral spread in infected cells. Type of assay: functional. The gist of the method:
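HIV-1 multiple-cycle replication (viral spread) assay in cell culture. Inhibition was expressed as IC95, and in some cases also as IC50.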

Assay [3] concerns the target T1, Human immunodeficiency virus type 1 integrase. The experiment in a line: Inhibition of HIV1 integrase 3' processing/strand transfer coupled activity. The gist of the method:
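In vitro assay with recombinant HIV-1 integrase that recapitulates the staged integration process, measuring coupled 3′-processing and strand transfer. IC50 was reported.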

Assay [4] has as its system Human immunodeficiency virus. The experiment in a line: Antiviral activity against HIV PIC. Format: functional, organism-based. The following applies: Human immunodeficiency virus 1, PIC. The gist of the method:
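Preintegration complexes were isolated from HIV-1-infected cells and tested for integration activity in vitro. IC50 was reported.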

Assay [5] has as its target T1, Human immunodeficiency virus type 1 integrase. The experiment in a line: Inhibition of integration activity of HIV1 intact integrase.
For assay [6] the target is unchanged. The experiment in a line: Inhibition of disintegration activity of HIV1 intact integrase. An outline of the steps: (§1)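 Disintegration activity was measured with both full-length HIV-1 integrase and its catalytic core domain (amino acids 50-212). IC50 was reported.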
The target is the same in assay [7]. The assay is described as follows: Inhibition of disintegration activity of HIV1 integrase catalytic core domain (50 to 212). The gist of the method: as §1
Assay [8] in a line: Inhibition of HIV1 recombinant gp120/CD4 interaction by ELISA. Background: An ELISA detects its analyte on a solid surface through an enzyme-linked reagent.
The test system of assay [9] is Human immunodeficiency virus. The assay is described as follows: Antiviral activity against HIV. Format: functional, organism-based. The following applies: Human immunodeficiency virus 1.

T1 sequence (Q7ZJM1 whole entry): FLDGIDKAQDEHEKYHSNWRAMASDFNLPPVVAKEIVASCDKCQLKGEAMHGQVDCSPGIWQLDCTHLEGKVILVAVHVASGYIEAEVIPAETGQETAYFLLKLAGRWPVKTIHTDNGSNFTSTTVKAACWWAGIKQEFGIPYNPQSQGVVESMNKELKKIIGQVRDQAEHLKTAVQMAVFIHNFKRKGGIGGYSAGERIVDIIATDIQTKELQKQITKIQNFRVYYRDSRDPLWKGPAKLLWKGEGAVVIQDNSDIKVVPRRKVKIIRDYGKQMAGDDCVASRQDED

The IC50 is the concentration that inhibits the measured activity by half. Broadly, the IC95 is the concentration at which the effect reaches the 95% level. `CN1C(=O)[C@@H](c2cc(Cl)c(O)c(Cl)c2)NC(=O)[C@@H]2NC(=O)[C@@H](c3cc(Cl)c(O)c(Cl)c3)NC(=O)[C@H](NC(=O)C(=O)c3cc(Cl)c(O)c(Cl)c3)Cc3c[nH]c4c(cccc34)-c3cc2cc(c3O)Oc2ccc(cc2)C[C@H]1C(=O)O`: the half-maximal inhibitory concentration (IC50) in assay [1] is 8 µM; in [3] it was 0.6 µM. Also, the 95% effect concentration (IC95) in assay [2] amounted to 5 µM.

For `CN1C(=O)[C@@H](c2cc(Cl)c(O)c(Cl)c2)NC(=O)[C@@H]2NC(=O)[C@@H](c3cc(Cl)c(O)c(Cl)c3)NC(=O)[C@H](NC(=O)C(=O)c3cc(Cl)c(O)c(Cl)c3)Cc3c[nH]c4c(cccc34)-c3cc2cc(c3O)Oc2ccc(cc2)C[C@H]1C(=O)N[C@@H](C(=O)O)c1ccc(O)cc1` [CHLOROPEPTIN], the IC50 in assay [1] is 5 µM; in assay [3], 0.4 µM. Moreover, in assay [2], the concentration for an effect of 95% (IC95) was 5 µM.

Turning to `CN1C(=O)[C@@H](c2cc(Cl)c(O)c(Cl)c2)NC(=O)[C@@H]2NC(=O)[C@@H](c3cc(Cl)c(O)c(Cl)c3)NC(=O)[C@H](NC(=O)C(=O)c3cc(Cl)c(O)c(Cl)c3)Cc3c[nH]c4cc(ccc34)-c3cc2cc(c3O)Oc2ccc(cc2)C[C@H]1C(=O)N[C@@H](C(=O)O)c1ccc(O)cc1` [ISOCOMPLESTATIN], the IC50 came out at 3 µM in [4]; 4 µM in [1]; 3 µM in assay [5]; 0.5 µM in assay [6]; 0.5 µM in assay [7]; 2 µM in assay [8]. Further, the half-maximal inhibitory concentration (IC50) in assay [9] and in assay [3] was 0.2 µM in each case. The 95% effect concentration (IC95) in assay [2] stood at 5 µM.

In the case of `CN[C@@H](Cc1ccc(Oc2cc3cc(c2O)-c2cccc4c(c[nH]c24)C[C@@H](N)C(=O)N[C@H](c2cc(Cl)c(O)c(Cl)c2)C(=O)N[C@H]3C(=O)O)cc1)C(=O)O`, the IC50 was greater than 100 µM in assay [1] and 28 µM in [3].

In the case of `CN1C(=O)[C@@H](c2cc(Cl)c(O)c(Cl)c2)NC(=O)[C@@H]2NC(=O)[C@@H](c3cc(Cl)c(O)c(Cl)c3)NC(=O)[C@H](NC(=O)C(=O)c3cc(Cl)c(O)c(Cl)c3)CC3C(=O)Nc4cc(ccc43)-c3cc2cc(c3O)Oc2ccc(cc2)C[C@H]1C(=O)N[C@@H](C(=O)O)c1ccc(O)cc1` (stereo partly drawn) [COMPLESTATINS A], the half-inhibitory concentration (IC50) in [1] was 12.5 µM; in [3], 0.8 µM.

For `CN1C(=O)[C@@H](c2cc(Cl)c(O)c(Cl)c2)NC(=O)[C@@H]2NC(=O)[C@@H](c3cc(Cl)c(O)c(Cl)c3)NC(=O)[C@H](N)Cc3c[nH]c4c(cccc34)-c3cc2cc(c3O)Oc2ccc(cc2)C[C@H]1C(=O)O`, the IC50 in [1] worked out at 6 µM; in assay [3], 0.5 µM. Besides, the IC95 in assay [2] came to 7.5 µM.

In the case of `CN(C(=O)[C@H](N)c1cc(Cl)c(O)c(Cl)c1)[C@@H](Cc1ccc(Oc2cc3cc(c2O)-c2cccc4c(c[nH]c24)C[C@@H](N)C(=O)N[C@H](c2cc(Cl)c(O)c(Cl)c2)C(=O)N[C@H]3C(=O)O)cc1)C(=O)O`, the IC50 in assay [1] came to 86 µM; in assay [3], 7.8 µM.

Take `CN1C(=O)[C@@H](c2cc(Cl)c(O)c(Cl)c2)NC(=O)[C@@H]2NC(=O)[C@@H](c3cc(Cl)c(O)c(Cl)c3)NC(=O)[C@H](NC(=O)C(=O)c3cc(Cl)c(O)c(Cl)c3)CC3(O)C(=O)Nc4cc(ccc43)-c3cc2cc(c3O)Oc2ccc(cc2)C[C@H]1C(=O)N[C@@H](C(=O)O)c1ccc(O)cc1` (stereo partly drawn) [COMPLESTATIN B]: the IC50 was 12.5 µM in assay [1] and 1.7 µM in assay [3].

In the case of `CN[C@@H](Cc1ccc(Oc2cc3cc(c2O)-c2cccc4c(c[nH]c24)C[C@@H](N)C(=O)N[C@H](c2cc(Cl)c(O)c(Cl)c2)C(=O)N[C@H]3C(=O)N[C@@H](C(=O)O)c2cc(Cl)c(O)c(Cl)c2)cc1)C(=O)O`, the IC50 in [1] was determined as 45 µM; in assay [3], 3.8 µM.

(Values after ChEMBL document CHEMBL1155718, “The complestatins as HIV-1 integrase inhibitors. Efficient isolation, structure elucidation, and inhibitory activities of isocomplestatin, chloropeptin I, new complestatins, A and B, and acid-hydrolysis products of chloropeptin I” (J Nat Prod, 2001).)
